Results pooled from the literature.
Dipeptidyl peptidase 2: Dipeptidyl peptidase 2 (Homo sapiens, UniProt Q9UHL4)
CASP7: Caspase-7 (CASP7, Homo sapiens, UniProt P55210)
PTGS2: Prostaglandin G/H synthase 2 (PTGS2, Homo sapiens, UniProt P35354)

O=C(Nc1cccnn1)N1CCN([C@@H]2CCOc3cc(C(F)(F)F)ccc32)CC1  inhibition (Melanocyte-stimulating hormone receptor (Mc1r, Mus musculus, UniProt Q01727); cell-free assay; 20 µM): 0%
Cn1cc(-c2cc(F)cc(N3CCn4c(cc5c4CCCC5)C3=O)c2CO)cc(Nc2ccc(N3CCN(C4COC4)CC3)cn2)c1=O  inhibition (Dual specificity tyrosine-phosphorylation-regulated kinase 3 (DYRK3, Homo sapiens, UniProt O43781); enzyme activity, inhibitor; 0.1 µM): 5%
N#Cc1ccc(NCCNCC(=O)N2N=CCC2C#N)nc1 (centres unmarked)  inhibition (Dipeptidyl peptidase 2; enzyme activity, inhibitor; 100 µM): 77%
C#Cc1n[nH]c2c(-c3cn(C(C)c4ccccn4)c(=O)[nH]c3=O)cc(F)cc12 (centres unmarked)  inhibition (Ribosomal protein S6 kinase beta-1 (RPS6KB1, Homo sapiens, UniProt P23443); enzyme activity, inhibitor; 1 µM): -2.1%
CC(=O)N[C@@H](CC(=O)O)C(=O)N[C@@H](CC(N)=O)C(=O)N[C@@H](CC(C)C)C(=O)N[C@H](C=O)CC(=O)O  inhibition (CASP7; enzyme activity, inhibitor; 5 nM): 8%
Cn1cc(-c2cccc(N3CCc4c(sc5c4CC(C)(C)C5)C3=O)c2CO)cc(Nc2ccncn2)c1=O  inhibition (Protein kinase C zeta type (PRKCZ, Homo sapiens, UniProt Q05513); enzyme activity, inhibitor; 1 µM): 10%
COCc1c(-c2cc3cc(C)cc(OC)c3s2)c2c(N)ncnn2c1CN1CCNC(=O)C1  inhibition (Alpha-2B adrenergic receptor (ADRA2B, Homo sapiens, UniProt P18089); ligand displacement, radioligand; 10 µM): 34%
CCOC(=O)c1ccc(OC(=O)CCCCCNC(=N)N)cc1  inhibition (CASP7; enzyme activity, inhibitor; 10 µM): 1%
CN(C)Cc1ccc(-c2nc3ccccc3s2)c(-c2cccc(O)c2)c1  inhibition (PTGS2; enzyme activity, inhibitor, absorbance; 10 µM): 1%
CC(C)N1CCC[C@H]1CNC(=O)c1cn(C2CCCC2)c(=O)c2c1c1ccccc1n2C  inhibition (Alpha-1D adrenergic receptor (ADRA1D, Homo sapiens, UniProt P25100); ligand displacement, radioligand; 10 µM): 9%
Oc1ccc(-c2ncccc2-c2nc3ccccc3s2)cc1  inhibition (PTGS2; enzyme activity, inhibitor, absorbance; 10 µM): 8%
OC(c1ccc(F)cc1)C(F)(F)CCN1CCC(O)(c2ccc(Cl)cc2)CC1 (racemic)  inhibition (Sigma non-opioid intracellular receptor 1 (SIGMAR1, Cavia porcellus, UniProt Q60492); ligand displacement, radioligand; 10 µM): > 50%
CN(C)Cc1ccc(-c2nc3ccccc3s2)c(-c2ccc(O)cc2)c1  inhibition (PTGS2; enzyme activity, inhibitor, absorbance; 10 µM): 0%
CN(C)C(=O)COC(=O)Cc1ccc(OC(=O)c2ccc(NC(=N)N)cc2)cc1  inhibition (Ubiquitin carboxyl-terminal hydrolase isozyme L3 (UCHL3, Homo sapiens, UniProt P15374); enzyme activity, inhibitor; 10 µM): 3%
CS(=O)(=O)c1ccc(-c2ncc(Cl)cc2-c2nc3ccccc3s2)cc1  inhibition (PTGS2; enzyme activity, inhibitor, absorbance; 10 µM): 98%
N=C(N)c1ccc2cc(OC(=O)c3ccc(N=C(N)N)cc3)ccc2c1  inhibition (Dipeptidyl peptidase 2; enzyme activity, inhibitor; 10 µM): 29%
Nc1ccc(-c2ccccc2)c(-c2nc3ccccc3s2)c1  inhibition (PTGS2; enzyme activity, inhibitor, absorbance; 10 µM): 12.4%
CC(C)C[C@H](NC(=O)[C@H](Cc1ccccc1)NC(=O)c1cnccn1)B(O)O  inhibition (Serine protease HTRA2, mitochondrial (HTRA2, Homo sapiens, UniProt O43464); enzyme activity, inhibitor; 33 µM): < 5%
Nc1ccc(-c2nc3ccccc3s2)c(-c2ccc(O)cc2)c1  inhibition (PTGS2; enzyme activity, inhibitor, absorbance; 10 µM): 15.3%
CCN(CC)CCCC[C@H](NC(=O)[C@H](CC(C)C)NC(=O)[C@H](C)NC(=O)[C@H](Cc1ccccc1)NC(=O)c1ccc(C(C)(C)C)cc1)C(=O)N[C@@H](CO)C(=O)OC  inhibition (5-hydroxytryptamine receptor 1B (Htr1b, Rattus norvegicus, UniProt P28564); ligand displacement, radioligand; 10 µM): -11%
